Measurements from ChEMBL document CHEMBL4002555, “Bioactive Pentacyclic Triterpenoids from the Leaves of Cleistocalyx operculatus” (J Nat Prod, 2016).

Columns and labels:
HepG2 = assay: Cytotoxicity against human HepG2 cells after 72 hrs by MTT assay; assay type: functional, cell-based; conditions: HepG2, 72 h
Method in brief: (§1)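 MTT growth-inhibition assay in human HepG2 hepatocellular, NCI-N87 gastric and MCF-7 breast carcinoma lines, with a doxorubicin positive control. IC50 values are means ± SD from three individual experiments; >10.0 μM was taken as noncytotoxic.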

NCI-N87 = assay: Cytotoxicity against human NCI-N87 cells after 72 hrs by MTT assay; assay type: functional, cell-based; conditions: NCI-N87, 72 h; method in brief: as §1
MCF7 = assay: Cytotoxicity against human MCF7 cells after 72 hrs by MTT assay; assay type: functional, cell-based; conditions: MCF7, 72 h; method in brief: as §1
RAW264.7 [1] = assay: Anti-inflammatory activity in mouse RAW264.7 cells assessed as inhibition of LPS-induced IL-6 production at 2 uM pretreated for 1 hr followed by LPS stimulation measured after 24 hrs by ELISA relative to control; assay type: functional
Method in brief: (§2)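 LPS-stimulated RAW 264.7 macrophages, with IL-6 and TNF-α production read separately. Test concentrations were 0.4, 2, 10 and 50 μM, and dexamethasone was the reference drug. Results are given as percent inhibition of cytokine production.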

RAW264.7 [2] = assay: Anti-inflammatory activity in mouse RAW264.7 cells assessed as inhibition of LPS-induced IL-6 production at 0.4 uM pretreated for 1 hr followed by LPS stimulation measured after 24 hrs by ELISA relative to control; assay type: functional; method in brief: as §2
RAW264.7 [3] = assay: Anti-inflammatory activity in mouse RAW264.7 cells assessed as inhibition of LPS-induced TNF-alpha production at 2 uM pretreated for 1 hr followed by LPS stimulation measured after 24 hrs by ELISA relative to control; assay type: functional; method in brief: as §2
RAW264.7 [4] = assay: Anti-inflammatory activity in mouse RAW264.7 cells assessed as inhibition of LPS-induced TNF-alpha production at 0.4 uM pretreated for 1 hr followed by LPS stimulation measured after 24 hrs by ELISA relative to control; assay type: functional; method in brief: as §2
[5] = Cytotoxicity against mouse RAW264.7 cells assessed as growth inhibition at 2 uM after 72 hrs by MTT assay relative to control; assay type: cell-based; conditions: read-out: GI
[6] = Cytotoxicity against mouse RAW264.7 cells assessed as growth inhibition at 50 uM after 72 hrs by MTT assay relative to control; assay type: cell-based; conditions: read-out: GI
RAW264.7 [7] = assay: Anti-inflammatory activity in mouse RAW264.7 cells assessed as inhibition of LPS-induced IL-6 production at 50 uM pretreated for 1 hr followed by LPS stimulation measured after 24 hrs by ELISA relative to control; assay type: functional; method in brief: as §2
RAW264.7 [8] = assay: Anti-inflammatory activity in mouse RAW264.7 cells assessed as inhibition of LPS-induced IL-6 production at 10 uM pretreated for 1 hr followed by LPS stimulation measured after 24 hrs by ELISA relative to control; assay type: functional; method in brief: as §2
RAW264.7 [9] = assay: Anti-inflammatory activity in mouse RAW264.7 cells assessed as inhibition of LPS-induced TNF-alpha production at 50 uM pretreated for 1 hr followed by LPS stimulation measured after 24 hrs by ELISA relative to control; assay type: functional; method in brief: as §2
RAW264.7 [10] = assay: Anti-inflammatory activity in mouse RAW264.7 cells assessed as inhibition of LPS-induced TNF-alpha production at 10 uM pretreated for 1 hr followed by LPS stimulation measured after 24 hrs by ELISA relative to control; assay type: functional; method in brief: as §2

SMILES | IC50 (HepG2) [µM] | IC50 (NCI-N87) [µM] | IC50 (MCF7) [µM] | inhibition at 2 µM (RAW264.7 [1]) [%] | inhibition at 0.4 µM (RAW264.7 [2]) [%] | inhibition at 2 µM (RAW264.7 [3]) [%] | inhibition at 0.4 µM (RAW264.7 [4]) [%] | inhibition at 72 h, 2 µM [5] [%] | inhibition at 72 h, 50 µM [6] [%] | inhibition at 50 µM (RAW264.7 [7]) [%] | inhibition at 10 µM (RAW264.7 [8]) [%] | inhibition at 50 µM (RAW264.7 [9]) [%] | inhibition at 10 µM (RAW264.7 [10]) [%]
COC(=O)[C@]12CC=C(C)[C@@H](C)[C@@H]1[C@H]1CC[C@@H]3[C@@]4(C)CC[C@H](O)C(C)(C)[C@@H]4CC[C@@]3(C)[C@]1(C(=O)O)CC2 | 3.2 | 6.5 | 4.9 | 51 | 38.4 | 42.9 | 39.1 | < 5 | – | – | – | – | –
CC1(C)CC[C@@]23CC[C@]4(C)[C@@](OC2=O)([C@@H]3C1)[C@H]1O[C@H]1[C@@H]1[C@@]2(C)C[C@@H](O)[C@H](O)[C@@](C)(CO)[C@@H]2CC[C@]14C | > 10 | > 10 | > 10 | < 50 | < 50 | < 50 | < 50 | – | < 5 | < 50 | < 50 | < 50 | < 50
CC1(C)CC[C@]2(C(=O)O)CC[C@]3(C)C(=CC(=O)[C@@H]4[C@@]5(C)C[C@@H](O)[C@H](O)[C@@](C)(CO)[C@@H]5CC[C@]43C)[C@@H]2C1 | > 10 | > 10 | > 10 | 33.8 | – | < 10 | – | – | < 5 | 63 | 35.2 | 18.8 | < 10
C=C1CC[C@]2(C(=O)O)CC[C@]3(C)C(=C[C@@H](OC)[C@@H]4[C@@]5(C)C[C@@H](O)[C@H](O)[C@@](C)(CO)[C@@H]5CC[C@]43C)[C@@H]2[C@H]1C | > 10 | > 10 | > 10 | < 50 | < 50 | < 50 | < 50 | – | < 5 | < 50 | < 50 | < 50 | < 50
CO[C@@H]1C=C2[C@@H]3CC(C)(C)CC[C@]3(C(=O)O)CC[C@@]2(C)[C@]2(C)CC[C@@H]3[C@](C)(C[C@@H](O)[C@H](O)[C@@]3(C)CO)[C@@H]12 | > 10 | > 10 | > 10 | 42.3 | – | 22 | – | – | < 5 | 68.8 | 64.8 | 52.8 | 54.1
C=C1CC[C@]2(C(=O)O)CC[C@]3(C)C(=CC(=O)[C@@H]4[C@@]5(C)C[C@@H](O)[C@H](O)[C@@](C)(CO)[C@@H]5CC[C@]43C)[C@@H]2[C@H]1C | > 10 | > 10 | > 10 | < 50 | < 50 | < 50 | < 50 | – | < 5 | < 50 | < 50 | < 50 | < 50
